pIC50: −log10 of the molar value. Where two headings read alike, the source gives them in different places.
Tests used:
[1] = phase 2, small number of subjects; cited from earlier work
Caco‐2 = conditions: cited from earlier work
plasma Aβ peptides = conditions: single dose at the highest dose studied, SAD study; cited from earlier work
[2] = elderly healthy subjects and patients with mild to moderate AD, up to 750 mg single dose or 150 mg multiple dose; cited from earlier work
[3] = Phase 1 randomized 3-period crossover relative bioavailability study, plasma PK; format: in vivo; conditions: both, human, po, 50 mg
[4] = cited from earlier work; for Cmax: single 150‐mg dose
BACE1 [5] = conditions: read-out: In vitro 50% inhibitory concentration (IC50) for BACE1; cited from earlier work
[6] = system: plasma, cerebrospinal fluid (CSF), and brain Aβ1–40, Aβ1–42, and sAPPβ concentrations; conditions: guinea pig; cited from earlier work
Caco-2 permeability = format: in vitro ADME; conditions: human
[7] = single oral dose of [14C]‐lanabecestat; cited from earlier work
[8] = system: plasma, cerebrospinal fluid (CSF), and brain Aβ1–40, Aβ1–42, and sAPPβ concentrations; conditions: mouse; cited from earlier work
[9] = Safety and tolerability monitoring in the crossover study; format: in vivo, human; conditions: healthy subjects
Outline: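 Single oral 50 mg dose on days 1, 8 and 15 as 10 mL solution (5 mg/mL), tablet A or tablet B, with 7–10-day washout. Dosed after an overnight fast with 240 mL water, fasted to 4 h postdose. AEs, hematology, chemistry (ALT, AST, ALP), urinalysis, vitals, ECG, physical/neurological examination and C-SSRS were monitored throughout.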

BACE1 [10] = conditions: in vitro; cited from earlier work
[11] = system: plasma and CSF Aβ peptides; conditions: once‐weekly (70‐mg) dosing schedule; cited from earlier work
[12] = system: plasma, cerebrospinal fluid (CSF), and brain Aβ1–40, Aβ1–42, and sAPPβ concentrations; conditions: dog; cited from earlier work
[13] = single 50 mg dose, safety set n = 16

**Q.** With `NC1=N[C@@]2(c3cc(NC(=O)c4ccc(F)cn4)ccc3F)COC[C@H]2CS1` [LY2886721] as the compound, how does the “Liver safety finding that terminated clinical development” value [1] read?
**A.** elevations in circulating liver‐enzyme activity

**Q.** With `CC#Cc1cncc(-c2ccc3c(c2)[C@@]2(N=C(C)C(N)=N2)[C@]2(CC[C@H](OC)CC2)C3)c1` [lanabecestat, [1r,1′R,4R]‐4‐methoxy‐5″‐methyl‐6′‐[5‐(prop‐1‐yn‐1‐yl)pyridin‐3‐yl]‐3′H‐dispiro[cyclohexane‐1,2′‐indene‐1′,2″‐imidazol]‐4″‐amine] as the compound, how does the “Mean Caco‐2 apical‐to‐basolateral Papp permeability” value (Caco‐2) read?
**A.** 34.8 × 10^‐6 cm/s

**Q.** And the “Duration of suppression of plasma Aβ peptides” value (plasma Aβ peptides)?
**A.** up to 3 weeks

**Q.** What about the Safety and tolerability [2] of the same compound?
**A.** no safety or tolerability concerns

**Q.** What about the half-life [3] of the same compound?
**A.** ~16 h

**Q.** What about the Cmax ([4]; fasted) of the same compound?
**A.** 701 ng/mL

**Q.** And the Cmax ([4]; fed)?
**A.** 499 ng/mL

**Q.** What about the “Effect of food intake on AUC” value ([4]; food intake) of the same compound?
**A.** minimal effect

**Q.** And the “tmax with food intake (later tmax)” value ([4]; food intake)?
**A.** ~2 h

**Q.** What about the pIC50 (BACE1 [5]) of the same compound?
**A.** 9.22

**Q.** What about the “Plasma, CSF and brain Aβ1–40, Aβ1–42 and sAPPβ concentrations” value (“Plasma … Aβ1–42 and sAPPβ concentrations” below) [6] of the same compound?
**A.** robustly reduced

**Q.** What about the Papp (Caco-2 permeability) of the same compound?
**A.** > 10 ×10⁻⁶ cm/s

**Q.** What about the “Radioactive dose recovered in feces” value [7] of the same compound?
**A.** 74%

**Q.** What about the “Radioactive dose recovered in urine” value [7] of the same compound?
**A.** 25%

**Q.** And the “Plasma … Aβ1–42 and sAPPβ concentrations” value [8]?
**A.** robustly reduced

**Q.** What about the Tolerability ([9]; single 50 mg dose as solution or tablet) of the same compound?
**A.** well tolerated

**Q.** And the “Severity of adverse events” value ([9]; single 50 mg dose)?
**A.** mild

**Q.** What about the “Subjects reporting adverse events” value ([9]; single 50 mg dose, 16 subjects) of the same compound?
**A.** 37.5%

**Q.** And the “Number of subjects with ≥1 TEAE” value [9, 13]?
**A.** 6 (37.5) n (%)

**Q.** And the “TEAE: Dizziness” value [9, 13]?
**A.** 1 (6.3) n (%)

**Q.** What about the “TEAE: Dry skin” value [9, 13] of the same compound?
**A.** 2 (12.5) n (%)

**Q.** What about the “TEAE: Headache” value [9, 13] of the same compound?
**A.** 2 (12.5) n (%)

**Q.** What about the “TEAE: URTI” value [9, 13] of the same compound?
**A.** 1 (6.3) n (%)

**Q.** What about the “Changes in liver‐related clinical chemistry parameters” value ([9]; single 50 mg doses) of the same compound?
**A.** no significant changes

**Q.** What about the “Off‐rate from BACE1, half‐life” value (BACE1 [10]) of the same compound?
**A.** approximately 9 hours

**Q.** And the “Suppression of plasma and CSF Aβ peptides” value [11]?
**A.** prolonged suppression

**Q.** What about the “Plasma … Aβ1–42 and sAPPβ concentrations” value [12] of the same compound?
**A.** robustly reduced

From paper PMC5947295 (Clinical Pharmacology in Drug Development, 2018)
